Where only a bound is given, the exact number is not on record here.

One series deals with Entamoeba histolytica. In words: Antiamoebic activity against Entamoeba histolytica HM-1:IMSS trophozoites incubated for 10 mins under nitrogen gassed condition measured after 72 hrs by eosin staining based micro dilution method. The class given is functional. A digest of the protocol: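 Microdilution in 96-well plates with trophozoites in Diamond TYIS-33 medium at 10^5 cells per mL. Compounds dissolved in ethanol (level non-inhibitory to amoebae), stock 1 mg/mL, tested in triplicate. Plate sealed, gassed with nitrogen 10 min, incubated 37 °C for 72 h. Then medium removed, washed with 0.9% NaCl, methanol-fixed and stained with 0.5% aqueous eosin for 15 min, OD read at 490 nm. IC50 from non-linear regression of % inhibition versus control. At least two independent experiments.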
With `CN(C)CCOc1ccc(C(=O)N/N=C/c2ccccn2)cc1`, it took 2370 nM to reach half-maximal inhibition (IC50). `CCc1ccc(/C=N/NC(=O)c2ccc(OCCN(C)C)cc2)cc1` showed an IC50 of 5650 nM. On the same count and under the same terms, the same measure for `COc1ccc(OC)c(/C=N/NC(=O)c2ccc(OCCN(C)C)cc2)c1`: 1810 nM. On the same count and under the same terms, with `CN(C)CCOc1ccc(C(=O)N/N=C/c2cc(Br)c(O)c(Br)c2)cc1` the figure was 1170 nM; with `CCOc1ccc(/C=N/NC(=O)c2ccc(OCCN(C)C)cc2)cc1`, 3770 nM; with `COc1cc(/C=N/NC(=O)c2ccc(OCCN(C)C)cc2)ccc1OC(C)C`, 4130 nM. The same measure, in the same setting: with `Cc1ccsc1/C=N/NC(=O)c1ccc(OCCN(C)C)cc1` the figure was 4980 nM; with `COc1cc(/C=N/NC(=O)c2ccc(OCCN(C)C)cc2)ccc1OC(C)=O`, 790 nM. In turn, `Cc1cc(C)c(/C=N/NC(=O)c2ccc(OCCN(C)C)cc2)c(C)c1` had an IC50 of 1890 nM.

Turning to `CN(C)CCOc1ccc(C(=O)N/N=C/c2ccc(Cl)cc2)cc1`, the half-maximal inhibitory concentration (IC50) is 790 nM. Same read-out and setting: the same measure for `CC(C)c1ccc(/C=N/NC(=O)c2ccc(OCCN(C)C)cc2)cc1`: 3450 nM; for `CN(C)CCOc1ccc(C(=O)N/N=C/c2ccc(O)c(O)c2)cc1`: 6400 nM.

The compound `CN(C)CCOc1ccc(C(=O)N/N=C/c2ccc(Cl)c(Cl)c2)cc1` registered an IC50 of 2810 nM. Still for that read-out and setting: the same measure for `Cc1ncc([N+](=O)[O-])n1CCO` [METRONIDAZOLE]: 1890 nM.

Compound `COc1ccc(/C=N/NC(=O)c2ccc(OCCN(C)C)cc2)cc1OC` gave an IC50 of 2690 nM. In turn, `COc1c(O)ccc(/C=N/NC(=O)c2ccc(OCCN(C)C)cc2)c1Br` displayed a concentration for half-maximal inhibition (IC50) of 3610 nM. Still for that read-out and setting: with `COc1cc(/C=N/NC(=O)c2ccc(OCCN(C)C)cc2)ccc1O` the figure was 2410 nM. Turning to `Cc1ccc(/C=N/NC(=O)c2ccc(OCCN(C)C)cc2)cc1`, the midpoint of inhibition, the IC50, lay at 1860 nM. Same read-out and setting: with `CN(C)CCOc1ccc(C(=O)N/N=C/c2ccc(N(C)C)cc2)cc1` the figure was 1890 nM. Still for that read-out and setting: the same measure for `CC(C)Oc1ccc(/C=N/NC(=O)c2ccc(OCCN(C)C)cc2)cc1`: 7650 nM. `CN(C)CCOc1ccc(C(=O)N/N=C/c2ccccc2Cl)cc1`: the IC50 came to 230 nM. On the same count and under the same terms, with `CN(C)CCOc1ccc(C(=O)N/N=C/c2cccc(Cl)c2)cc1` the figure was 1010 nM; with `CN(C)CCOc1ccc(C(=O)N/N=C/c2ccccc2)cc1`, 1430 nM. On the same count and under the same terms, the same measure for `COc1ccc(/C=N/NC(=O)c2ccc(OCCN(C)C)cc2)cc1`: 1530 nM; for `CN(C)CCOc1ccc(C(=O)N/N=C/c2ccc([N+](=O)[O-])cc2)cc1`: 2400 nM. The same measure, in the same setting: with `CN(C)CCOc1ccc(C(=O)N/N=C/c2ccc(O)cc2)cc1` the figure was 2210 nM; with `CCOC(OCC)c1ccc(/C=N/NC(=O)c2ccc(OCCN(C)C)cc2)cc1`, 1140 nM. In turn, `CN(C)CCOc1ccc(C(=O)N/N=C/c2ccccc2O)cc1` had an IC50 of 1760 nM.

On to `CN(C)CCOc1ccc(C(=O)N/N=C/c2cccc([N+](=O)[O-])c2)cc1`, for which the midpoint of inhibition, the IC50, lay at 2800 nM.

In turn, `CN(C)CCOc1ccc(C(=O)N/N=C/c2ccc3c(c2)OCO3)cc1` registered an IC50 of 1060 nM.

Tested on in the next series: not listed separately
In words: Cytotoxicity against human A549 cells assessed as reduction in cell viability after 48 hrs by MTT assay. Format: toxicity, cell-based. The essentials: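 Cells seeded at 8000/well in Ham's F-12 with 10% FBS and grown to 80–90% confluence. Medium then replaced with drug-containing medium with 1% FBS; drug range […], each concentration in triplicate, medium-only negative controls. Stocks made in ethanol, diluted in medium. Incubated at 37 °C, 5% CO2 for 48 h. MTT (5 mg/ml) added for 4 h, formazan dissolved in DMSO, absorbance read at 560 nm with 670 nm reference. Viability relative to controls; IC50 from concentration–viability plot.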
A general note: Formazan colour is commonly taken as a measure of viable cells.
As for `COc1ccc(OC)c(/C=N/NC(=O)c2ccc(OCCN(C)C)cc2)c1`, the IC50 at 48 h was determined as 110 µM. Same read-out and setting: with `CN(C)CCOc1ccc(C(=O)N/N=C/c2cc(Br)c(O)c(Br)c2)cc1` the figure was 281 µM; with `COc1cc(/C=N/NC(=O)c2ccc(OCCN(C)C)cc2)ccc1OC(C)=O`, 186 µM. The same measure, in the same setting: the same measure for `Cc1cc(C)c(/C=N/NC(=O)c2ccc(OCCN(C)C)cc2)c(C)c1`: 81.7 µM; for `CN(C)CCOc1ccc(C(=O)N/N=C/c2ccc(Cl)cc2)cc1`: 69.4 µM.

Regarding `Cc1ncc([N+](=O)[O-])n1CCO` [METRONIDAZOLE], the IC50 at 48 h was above 100 µM. On the same count and under the same terms, with `Cc1ccc(/C=N/NC(=O)c2ccc(OCCN(C)C)cc2)cc1` the figure was 475 µM; with `CN(C)CCOc1ccc(C(=O)N/N=C/c2ccc(N(C)C)cc2)cc1`, 481 µM; with `CN(C)CCOc1ccc(C(=O)N/N=C/c2ccccc2Cl)cc1`, 134 µM. The same measure, in the same setting: the same measure for `CN(C)CCOc1ccc(C(=O)N/N=C/c2cccc(Cl)c2)cc1`: 140 µM; for `CN(C)CCOc1ccc(C(=O)N/N=C/c2ccccc2)cc1`: 268 µM; for `COc1ccc(/C=N/NC(=O)c2ccc(OCCN(C)C)cc2)cc1`: 126 µM. Same read-out and setting: with `CCOC(OCC)c1ccc(/C=N/NC(=O)c2ccc(OCCN(C)C)cc2)cc1` the figure was 172 µM; with `CN(C)CCOc1ccc(C(=O)N/N=C/c2ccccc2O)cc1`, 404 µM; with `CN(C)CCOc1ccc(C(=O)N/N=C/c2ccc3c(c2)OCO3)cc1`, 548 µM.

By IC50 is commonly meant the midpoint of a concentration-inhibition curve.

Values taken from ChEMBL document CHEMBL3875158, “Synthesis and biological evaluation of 4-(2-(dimethylamino)ethoxy)benzohydrazide derivatives as inhibitors of Entamoeba histolyica” (Eur J Med Chem, 2016).
